Laboratory results: ChEMBL document CHEMBL1212762, “In vivo activity of ceftobiprole in murine skin infections due to Staphylococcus aureus and Pseudomonas aeruginosa” (Antimicrob Agents Chemother, 2010)

Key:
Zone of skin [1] = assay: fAUC (0-infinity) in immunocompetent SKH1 mouse skin at 50 mg/kg, sc; assay type: ADME, organism-based; set-up: dose 50 mg/kg, route subcutaneous; details: in vivo
How it was run: (§1)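 Female SKH1 hairless mice, immunocompetent or cyclophosphamide-neutropenic, infected s.c. with MRSA OC 8525 or P. aeruginosa OC 4354 on the Cytodex beads (left flank), sterile beads on the right. Single dose 24 h later: s.c. at the nape, or linezolid 50 mg/kg oral. Plasma and skin (DMSO homogenate) sampled over time, HPLC with diode array.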

[2] = fT>MIC in Pseudomonas aeruginosa OC 4354 infected sc dosed SKH1 mouse administered in 24 hrs dosing interval; assay type: functional
How it was run: (§2)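 Plasma levels came from female hairless SKH1 mice given single s.c. doses at the nape 24 h after flank s.c. infection with Cytodex beads. S. aureus work used immunocompetent mice. P. aeruginosa work used mice made neutropenic with cyclophosphamide i.p., 150 mg/kg at day −5 and 100 mg/kg at day −1. Drug assayed by HPLC with diode-array detection. Noncompartmental analysis.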

Plasma [3] = assay: fAUC (0-infinity) in immunocompetent SKH1 mouse plasma at 12.5 mg/kg, sc; assay type: ADME, organism-based; set-up: dose 12.5 mg/kg, route subcutaneous; details: in vivo; how it was run: as §1
Pseudomonas aeruginosa [4] = assay: Antimicrobial activity against Pseudomonas aeruginosa OC 4354 infected in immunocompromized SKH1 mouse assessed as log change in bacterial colony forming unit at 1.6 mg/kg/day, sc; assay type: functional; details: route subcutaneous
How it was run: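 Female SKH1 hairless mice made neutropenic with ip cyclophosphamide (150 mg/kg 5 days and 100 mg/kg 1 day before infection). 0.2 ml s.c. Cytodex bead (0.1% vol/vol) inoculum in BHI: OC 4351 left flank, OC 4354 right flank. Drug s.c. at 1, 3, 25, 27 h postinfection. Killed at 48 h; skin homogenised in saline, plated on TSA 18 h 37°C; Δlog CFU/g versus inoculum. 5 mice/dose, run twice.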

Plasma [5] = assay: fAUC (0-infinity) in immunocompromized SKH1 mouse plasma at 50 mg/kg, sc; assay type: ADME, organism-based; set-up: dose 50 mg/kg, route subcutaneous; details: in vivo; how it was run: as §1
[6] = Tmax in immunocompromized SKH1 mouse skin at 50 mg/kg, sc; assay type: ADME, organism-based, Zone of skin; set-up: dose 50 mg/kg, route subcutaneous; how it was run: as §1
[7] = fT>MIC in Staphylococcus aureus OC 4172 infected sc dosed SKH1 mouse administered in 24 hrs dosing interval; assay type: functional; how it was run: as §2
Staphylococcus aureus [8] = assay: Antimicrobial activity against methicillin-susceptible Staphylococcus aureus Smith OC 4172 infected immunocompetent SKH1 mouse assessed as lesion volume at 25 mg/kg/day, sc measured after 48 hrs postinfection (reference value: 1181 mm3); details: route subcutaneous
Pseudomonas aeruginosa [9] = assay: Antimicrobial activity against Pseudomonas aeruginosa OC 4354 infected in immunocompromized SKH1 mouse assessed as lesion volume at 6.2 mg/kg/day, sc measured after 48 hrs postinfection (reference value: 2195 mm3); assay type: functional; details: route subcutaneous
[10] = Half life in immunocompromized SKH1 mouse plasma at 50 mg/kg, sc; assay type: ADME, organism-based; set-up: dose 50 mg/kg, route subcutaneous
Zone of skin [11] = assay: fCmax in immunocompromized SKH1 mouse skin at 50 mg/kg, sc; assay type: ADME, organism-based; set-up: dose 50 mg/kg, route subcutaneous; details: in vivo; how it was run: as §1
Plasma [12] = assay: fCmax in immunocompetent SKH1 mouse plasma at 12.5 mg/kg, sc; assay type: ADME, organism-based; set-up: dose 12.5 mg/kg, route subcutaneous; details: in vivo; how it was run: as §1
[13] = fT>MIC in Pseudomonas aeruginosa OC 4354 infected sc dosed SKH1 mouse at 50 mg/kg, sc administered twice at 1 and 3 hrs after infection; assay type: functional; details: route subcutaneous
[14] = Half life in immunocompetent SKH1 mouse plasma at 50 mg/kg, sc; assay type: ADME, organism-based; set-up: dose 50 mg/kg, route subcutaneous
Pseudomonas aeruginosa [15] = assay: Antimicrobial activity against Pseudomonas aeruginosa OC 4351 assessed as inhibition of growth by broth microdilution method; assay type: functional
[16] = Tmax in Staphylococcus aureus infected […] SKH1 mouse skin at 50 mg/kg, sc; assay type: ADME, organism-based, Zone of skin; set-up: dose 50 mg/kg, route subcutaneous
Staphylococcus aureus [17] = assay: Antimicrobial activity against methicillin-susceptible Staphylococcus aureus Smith OC 4172 infected in SKH1 mouse assessed as log change in bacterial colony forming unit per gram of skin tissue at 1.6 mg/kg/day, sc (reference value: 1.6 deltalog CFU); assay type: functional; details: route subcutaneous
[18] = fT>MIC in Pseudomonas aeruginosa OC 4351 infected sc dosed SKH1 mouse at 50 mg/kg, sc administered twice at 1 and 3 hrs after infection; assay type: functional; details: route subcutaneous
[19] = Tmax in Staphylococcus aureus infected immunocompetent SKH1 mouse skin at 50 mg/kg, sc; assay type: ADME, organism-based, Zone of skin; set-up: dose 50 mg/kg, route subcutaneous; how it was run: as §1
Pseudomonas aeruginosa [20] = assay: Antimicrobial activity against Pseudomonas aeruginosa OC 4354 assessed as inhibition of growth by broth microdilution method; assay type: functional
Staphylococcus aureus [21] = assay: Antimicrobial activity against methicillin-resistant Staphylococcus aureus OC 8525 infected immunocompetent SKH1 mouse assessed as lesion volume at 25 mg/kg/day, sc measured after 48 hrs postinfection (reference value: 1535 mm3); details: route subcutaneous
[22] = Tmax in immunocompetent SKH1 mouse skin at 50 mg/kg, sc; assay type: ADME, organism-based, Zone of skin; set-up: dose 50 mg/kg, route subcutaneous; how it was run: as §1
Pseudomonas aeruginosa [23] = assay: Antimicrobial activity against Pseudomonas aeruginosa OC 4351 infected in immunocompromized SKH1 mouse assessed as lesion volume at 100 mg/kg/day, sc measured after 48 hrs postinfection (reference value: 2234 mm3); assay type: functional; details: route subcutaneous
[24] = Tmax in immunocompromized SKH1 mouse plasma at 50 mg/kg, sc; assay type: ADME, organism-based; set-up: dose 50 mg/kg, route subcutaneous; how it was run: as §1
Staphylococcus aureus [25] = assay: Antimicrobial activity against methicillin-susceptible Staphylococcus aureus Smith OC 4172 infected immunocompetent SKH1 mouse assessed as lesion volume at 1.6 mg/kg/day, sc measured after 48 hrs postinfection (reference value: 1181 mm3); details: route subcutaneous
[26] = Tmax in immunocompetent SKH1 mouse plasma at 12.5 mg/kg, sc; assay type: ADME, organism-based; set-up: dose 12.5 mg/kg, route subcutaneous; how it was run: as §1
[27] = Half life in immunocompetent SKH1 mouse skin at 50 mg/kg, sc; assay type: ADME, organism-based, Zone of skin; set-up: dose 50 mg/kg, route subcutaneous; how it was run: as §1
[28] = Half life in immunocompetent SKH1 mouse plasma at 12.5 mg/kg, sc; assay type: ADME, organism-based; set-up: dose 12.5 mg/kg, route subcutaneous; how it was run: as §1
Staphylococcus aureus [29] = assay: Antimicrobial activity against methicillin-resistant Staphylococcus aureus OC 8525 assessed as inhibition of growth by broth microdilution method; assay type: functional
Pseudomonas aeruginosa [30] = assay: Antimicrobial activity against Pseudomonas aeruginosa OC 4351 infected in immunocompromized SKH1 mouse assessed as lesion volume at 1.6 mg/kg/day, sc measured after 48 hrs postinfection (reference value: 2234 mm3); assay type: functional; details: route subcutaneous
Staphylococcus aureus [31] = assay: Antimicrobial activity against methicillin-susceptible Staphylococcus aureus Smith OC 4172 infected immunocompetent SKH1 mouse assessed as lesion volume at 6.2 mg/kg/day, sc measured after 48 hrs postinfection (reference value: 1181 mm3); details: route subcutaneous
Pseudomonas aeruginosa [32] = assay: Antimicrobial activity against Pseudomonas aeruginosa OC 4354 infected in immunocompromized SKH1 mouse assessed as lesion volume at 25 mg/kg/day, sc measured after 48 hrs postinfection (reference value: 2195 mm3); assay type: functional; details: route subcutaneous
[33] = Half life in Pseudomonas aeruginosa infected immunocompromized SKH1 mouse skin at 50 mg/kg, sc
Plasma [34] = assay: fAUC (0-infinity) in immunocompetent SKH1 mouse plasma at 50 mg/kg, sc; assay type: ADME, organism-based; set-up: dose 50 mg/kg, route subcutaneous; details: in vivo; how it was run: as §1
Pseudomonas aeruginosa [35] = assay: Antimicrobial activity against Pseudomonas aeruginosa OC 4354 infected in immunocompromized SKH1 mouse assessed as lesion volume at 1.6 mg/kg/day, sc measured after 48 hrs postinfection (reference value: 2195 mm3); assay type: functional; details: route subcutaneous

## Nc1nc(/C(=N/O)C(=O)N[C@@H]2C(=O)N3C(C(=O)O)=C(/C=C4\CCN([C@@H]5CCNC5)C4=O)CS[C@H]23)ns1 [CEFTOBIPROLE]
Zone of skin [1]
  fAUC: 668 µg·min/mL
[2]
  fT>MIC: 9.1%
Plasma [3]
  fAUC: 481 µg·min/mL
Pseudomonas aeruginosa [4]
  deltalog10CFU: 1.7
Plasma [5]
  fAUC: 2011 µg·min/mL
[6]
  Tmax: 15 min
[7]
  fT>MIC: >17%
Staphylococcus aureus [8]
  Activity: 640 mm3
Pseudomonas aeruginosa [9]
  Activity: 1028 mm3
[10]
  half-life: 13 min
Zone of skin [11]
  fCmax: 17 µg/g
Plasma [12]
  fCmax: 17 µg/mL
[13]
  fT>MIC: 2.2 h
[14]
  half-life: 13 min
Pseudomonas aeruginosa [15]
  MIC: 4 µg/mL
[16]
  Tmax: 15 min
Staphylococcus aureus [17]
  deltalog10CFU: -1
[18]
  fT>MIC: 2.2 h
[19]
  Tmax: 15 min
Pseudomonas aeruginosa [20]
  MIC: 4 µg/mL
Staphylococcus aureus [21]
  Activity: 642 mm3
[22]
  Tmax: 15 min
Pseudomonas aeruginosa [23]
  Activity: 389 mm3
[24]
  Tmax: 7.5 min
Staphylococcus aureus [25]
  Activity: 937 mm3
[26]
  Tmax: 7.5 min
[27]
  half-life: 19 min
[28]
  half-life: 17 min
Staphylococcus aureus [29]
  MIC: 1 µg/mL
Pseudomonas aeruginosa [30]
  Activity: 1593 mm3
Staphylococcus aureus [31]
  Activity: 885 mm3
Pseudomonas aeruginosa [32]
  Activity: 580 mm3
[33]
  half-life: 76 min
Plasma [34]
  fAUC: 2336 µg·min/mL
Pseudomonas aeruginosa [35]
  Activity: 1833 mm3
